Calls of active or inactive are those of the source. The rule behind the calls is not given here.
Columns and labels:
Escherichia coli [1] = assay: Antibacterial activity against Escherichia coli assessed as zone of inhibition at 0.01 mg/mL after 24 hrs by stiff-plate agar-diffusion method; format: functional
How it was run: (§1)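 Stiff-plate agar diffusion. Inoculum 10^9 c.f.u./mL. Compounds were streaked across grooves in the agar nutrient plate and left to diffuse. Plates were incubated 24 h at 35 °C. Read-out was inhibition zone diameter: 11–15 mm not sensitive, 16–25 mm sensitive, >25 mm highly sensitive. Vancomycin and oxacillin were the standards. Three repeats.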

Staphylococcus aureus [2] = assay: Antibacterial activity against Staphylococcus aureus assessed as zone of inhibition at 0.01 mg/mL after 24 hrs by stiff-plate agar-diffusion method; format: functional; how it was run: as §1
Mycobacterium [3] = assay: Antibacterial activity against Mycobacterium luteum assessed as zone of inhibition at 0.01 mg/mL after 24 hrs by stiff-plate agar-diffusion method; format: functional; how it was run: as §1
Yamadazyma tenuis [4] = assay: Antifungal activity against Candida tenuis assessed as zone of inhibition at 0.01 mg/mL after 48 to 72 hrs by stiff-plate agar-diffusion method; format: functional
How it was run: (§2)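 Fungi were tested by stiff-plate agar diffusion from a 10^9 c.f.u./mL inoculum. Compounds were placed in agar grooves and allowed to diffuse. Incubation was 48–72 h at 28–30 °C. Inhibition zone diameter was scored as not sensitive (11–15 mm), sensitive (16–25 mm) or highly sensitive (>25 mm). Nystatin was the standard. Experiments were done in triplicate.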

Aspergillus niger [5] = assay: Antifungal activity against Aspergillus niger assessed as zone of inhibition at 0.01 mg/mL after 48 to 72 hrs by stiff-plate agar-diffusion method; format: functional; how it was run: as §2
[6] = system: Photobacterium leiognathi; assay: Antibacterial activity against Photobacterium leiognathi Sh1 assessed as inhibition of bacterial luminescence at 0.1 mg/mL after 10 mins by bioluminometry-based acute action test; format: functional; set-up: scale not given: the % may be the effect or the level left
How it was run: (§3)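 Marine P. leiognathi Sh1 (Azov Sea shrimp isolate) diluted in chloride solution to 10^5 cells/mL; compounds suspended in DMSO mixed with 1 mL bacterial suspension. Acute test: 10 min at 25 °C, then bioluminescence measured by bioluminometer as % of compound-free control. Tetracycline reference.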

[7] = system: Photobacterium leiognathi; assay: Antibacterial activity against Photobacterium leiognathi Sh1 assessed as inhibition of bacterial luminescence at 0.1 mg/mL after 10 mins by bioluminometry-based chronic action test; format: functional; set-up: scale not given: the % may be the effect or the level left
How it was run: (§4)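 Chronic (growth plus luminescence) test with P. leiognathi Sh1 at 10^5 cells/mL in chloride solution, compounds added in DMSO. After 10 min at 25 °C, growth medium added at 1:50 and the mix incubated 16–18 h at 30 °C. Luminescence then measured by bioluminometer as % of untreated control. Tetracycline reference.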

[8] = system: Photobacterium leiognathi; assay: Antibacterial activity against Photobacterium leiognathi Sh1 assessed as inhibition of bacterial luminescence at 0.25 mg/mL after 10 mins by bioluminometry-based chronic action test; format: functional; set-up: scale not given: the % may be the effect or the level left; how it was run: as §4
Escherichia coli [9] = assay: Antibacterial activity against Escherichia coli at 1 to 5 mg/mL after 24 hrs by stiff-plate agar-diffusion method; format: functional, organism-based
How it was run: (§5)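 Agar diffusion (stiff plate) with test substances at 5 mg/mL in grooves, allowed to diffuse into nutrient agar; inoculum 10^9 c.f.u./mL; bacteria incubated 24 h at 35 °C. Read-out: inhibition zone diameter (not sensitive 11–15 mm, sensitive 16–25 mm, highly sensitive >25 mm). Vancomycin and oxacillin as standards; three repeats.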

Staphylococcus aureus [10] = assay: Antibacterial activity against Staphylococcus aureus at 1 to 5 mg/mL after 24 hrs by stiff-plate agar-diffusion method; format: functional, organism-based; how it was run: as §5
Mycobacterium [11] = assay: Antibacterial activity against Mycobacterium luteum at 1 to 5 mg/mL after 24 hrs by stiff-plate agar-diffusion method; format: functional, organism-based; how it was run: as §5
Yamadazyma tenuis [12] = assay: Antifungal activity against Candida tenuis at 1 to 5 mg/mL after 48 to 72 hrs by stiff-plate agar-diffusion method; format: functional, organism-based
How it was run: (§6)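 Fungal plates run by stiff-plate agar diffusion, substances applied to grooves at 5 mg/mL; 10^9 c.f.u./mL cells; incubation 48–72 h at 28–30 °C. Inhibition zone diameter scored (11–15 mm not sensitive, 16–25 mm sensitive, >25 mm highly sensitive). Nystatin standard; experiments done three times.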

Aspergillus niger [13] = assay: Antifungal activity against Aspergillus niger at 1 to 5 mg/mL after 48 to 72 hrs by stiff-plate agar-diffusion method; format: functional, organism-based; how it was run: as §6
[14] = system: Photobacterium leiognathi; assay: Antibacterial activity against Photobacterium leiognathi Sh1 assessed as inhibition of bacterial luminescence at 0.025 mg/mL after 10 mins by bioluminometry-based chronic action test; format: functional; set-up: scale not given: the % may be the effect or the level left; how it was run: as §4
[15] = system: Photobacterium leiognathi; assay: Antibacterial activity against Photobacterium leiognathi Sh1 assessed as inhibition of bacterial luminescence at 0.25 mg/mL after 10 mins by bioluminometry-based acute action test; format: functional; set-up: scale not given: the % may be the effect or the level left; how it was run: as §3
[16] = system: Photobacterium leiognathi; assay: Antibacterial activity against Photobacterium leiognathi Sh1 assessed as inhibition of bacterial luminescence at 0.025 mg/mL after 10 mins by bioluminometry-based acute action test; format: functional; set-up: scale not given: the % may be the effect or the level left; how it was run: as §3
[17] = system: Photobacterium leiognathi; assay: Antibacterial activity against Photobacterium leiognathi Sh1 at 0.1 to 0.25 ug/mL; format: functional, organism-based
CCRF-CEM = assay: Cytotoxicity against human CCRF-CEM cells assessed as cell growth at 10^-5 M after 48 hrs by SRB assay; format: functional; conditions: read-out: Activity
How it was run: (§7)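 NCI 60-cell-line one-dose primary screen: cells inoculated and preincubated 24–48 h, then test agent added at a single 10^-5 M concentration for a further 48 h. Endpoint is sulforhodamine B protein staining read spectrophotometrically. Reported as percent growth relative to untreated control cells.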

SNB-75 = assay: Cytotoxicity against human SNB75 cells assessed as cell growth at 10^-5 M after 48 hrs by SRB assay; format: functional; conditions: SNB-75, 48 h, read-out: Activity
How it was run: (§8)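 NCI human tumor cell line panel from nine cancer types. Each line was inoculated and preincubated 24–48 h, then exposed to a single concentration (10^-5 M) for 48 h. Growth was read by sulforhodamine B protein staining, measured spectrophotometrically. Value reported as percent growth of treated cells relative to untreated controls.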

CAKI-1 = assay: Cytotoxicity against human Caki1 cells assessed as cell growth at 10^-5 M after 48 hrs by SRB assay; format: functional; conditions: CAKI-1, 48 h, read-out: Activity; how it was run: as §7
UO-31 = assay: Cytotoxicity against human UO31 cells assessed as cell growth at 10^-5 M after 48 hrs by SRB assay; format: functional; conditions: UO-31, 48 h, read-out: Activity; how it was run: as §8
PC-3 = assay: Cytotoxicity against human PC3 cells assessed as cell growth at 10^-5 M after 48 hrs by SRB assay; format: functional; conditions: PC-3, 48 h, read-out: Activity; how it was run: as §8
Escherichia coli [18] = assay: Antibacterial activity against Escherichia coli assessed as zone of inhibition at 0.5 mg/mL after 24 hrs by stiff-plate agar-diffusion method; format: functional; conditions: read-out: DIZ
Escherichia coli [19] = assay: Antibacterial activity against Escherichia coli assessed as zone of inhibition at 0.1 mg/mL after 24 hrs by stiff-plate agar-diffusion method; format: functional; conditions: read-out: DIZ
Staphylococcus aureus [20] = assay: Antibacterial activity against Staphylococcus aureus assessed as zone of inhibition at 0.5 mg/mL after 24 hrs by stiff-plate agar-diffusion method; format: functional; conditions: read-out: DIZ
Staphylococcus aureus [21] = assay: Antibacterial activity against Staphylococcus aureus assessed as zone of inhibition at 0.1 mg/mL after 24 hrs by stiff-plate agar-diffusion method; format: functional; conditions: read-out: DIZ
Mycobacterium [22] = assay: Antibacterial activity against Mycobacterium luteum assessed as zone of inhibition at 0.5 mg/mL after 24 hrs by stiff-plate agar-diffusion method; format: functional; conditions: read-out: DIZ
Mycobacterium [23] = assay: Antibacterial activity against Mycobacterium luteum assessed as zone of inhibition at 0.1 mg/mL after 24 hrs by stiff-plate agar-diffusion method; format: functional; conditions: read-out: DIZ
Yamadazyma tenuis [24] = assay: Antifungal activity against Candida tenuis assessed as zone of inhibition at 0.5 mg/mL after 48 to 72 hrs by stiff-plate agar-diffusion method; format: functional; conditions: read-out: DIZ
Yamadazyma tenuis [25] = assay: Antifungal activity against Candida tenuis assessed as zone of inhibition at 0.1 mg/mL after 48 to 72 hrs by stiff-plate agar-diffusion method; format: functional; conditions: read-out: DIZ
Aspergillus niger [26] = assay: Antifungal activity against Aspergillus niger assessed as zone of inhibition at 0.1 mg/mL after 48 to 72 hrs by stiff-plate agar-diffusion method; format: functional; conditions: read-out: DIZ
Aspergillus niger [27] = assay: Antifungal activity against Aspergillus niger assessed as zone of inhibition of late spore formation at 0.5 mg/mL after 48 to 72 hrs by stiff-plate agar-diffusion method; format: functional; conditions: read-out: DIZ
[28] = in the assay text read “after 16 to 18 hrs” for “after 10 mins”

Compound	Activity [6] [%]	Activity [7] [%]	Activity [8] [%]	Activity (Escherichia coli [9])	Activity (Staphylococcus aureus [10])	Activity (Mycobacterium [11])	Activity (Yamadazyma tenuis [12])	Activity (Aspergillus niger [13])	Activity [14] [%]	Activity [15] [%]	Activity [16] [%]	also measured
NYSTATIN												inhibition zone (IZ) (Escherichia coli [1]): 0 mm; inhibition zone (IZ) (Staphylococcus aureus [2]): 11 mm; inhibition zone (IZ) (Mycobacterium [3]): 15 mm; inhibition zone (IZ) (Yamadazyma tenuis [4]): 24 mm; inhibition zone (IZ) (Aspergillus niger [5]): 25 mm
Cc1ccc(-c2nn3c(SCC(=O)Nc4ccc(C56CC7CC(CC(C7)C5)C6)cc4)nc4ccccc4c3nc2=O)cc1	96.15	140	16	inactive	inactive	inactive	inactive	inactive	170	50	84.62	
Cc1n[nH]c(-c2ccccc2N)nc1=O												Activity [17]: Active
Cc1onc(-c2ccccc2)c1C(=O)N[C@@H]1C(=O)N2[C@@H]1SC(C)(C)[C@@H]2C(=O)O [OXACILLIN]												zone of inhibition at 10 µg/mL (Escherichia coli [1]; read-out: DIZ): 0 mm; zone of inhibition at 10 µg/mL (Staphylococcus aureus [2]; read-out: DIZ): 21 mm; zone of inhibition at 10 µg/mL (Mycobacterium [3]; read-out: DIZ): 0 mm; zone of inhibition at 10 µg/mL (Yamadazyma tenuis [4]; read-out: DIZ): 0 mm; zone of inhibition at 10 µg/mL (Aspergillus niger [5]; read-out: DIZ): 0 mm
CN(C)[C@@H]1C(O)=C(C(N)=O)C(=O)[C@@]2(O)C(O)=C3C(=O)c4c(O)cccc4[C@@](C)(O)[C@H]3C[C@@H]12 [TETRACYCLINE]	9.1									0	80.7	Activity [7, 28]: 0%; Activity [8, 28]: 0%; Activity [14, 28]: 0%
O=C(CSc1nc2ccccc2c2nc(=O)c(-c3ccccc3)nn12)NC12CC3CC(CC(C3)C1)C2	80.43	85.71	78.57	inactive	inactive	inactive	inactive	inactive	97.14	56.52	86.96	
Cc1nn2c(SCC(=O)O)nc3ccccc3c2nc1=O	0			inactive	inactive	inactive	inactive	inactive		0	66.7	Activity [7, 28]: 61.5%; Activity [8, 28]: 0%; growth at 10 µM (CCRF-CEM): 93.3%; growth at 10 µM (SNB-75): 83.5%; growth at 10 µM (CAKI-1): 96%; growth at 10 µM (UO-31): 87.1%; growth at 10 µM (PC-3): 84.5%; Activity [14, 28]: 36.4%
Cc1nn2c(SCC(=O)Nc3ccc(C45CC6CC(CC(C6)C4)C5)cc3)nc3ccccc3c2nc1=O	65.71	94.57	50						86.96	32.86	90	zone of inhibition at 500 µg/mL (Escherichia coli [18]): 0 mm; zone of inhibition at 100 µg/mL (Escherichia coli [19]): 0 mm; zone of inhibition at 500 µg/mL (Staphylococcus aureus [20]): 0 mm; zone of inhibition at 100 µg/mL (Staphylococcus aureus [21]): 0 mm; zone of inhibition at 500 µg/mL (Mycobacterium [22]): 0 mm; zone of inhibition at 100 µg/mL (Mycobacterium [23]): 0 mm; zone of inhibition at 500 µg/mL (Yamadazyma tenuis [24]): 0 mm; zone of inhibition at 100 µg/mL (Yamadazyma tenuis [25]): 0 mm; zone of inhibition at 100 µg/mL (Aspergillus niger [26]): 0 mm; zone of inhibition at 500 µg/mL (Aspergillus niger [27]): 21 mm
CCC1C2CCC(C2)C1NC(=O)CSc1nc2ccccc2c2nc(=O)c(C)nn12 (centres undefined)	104.17			inactive	inactive	inactive	inactive	inactive		62.5	91.67	Activity [7, 28]: 93.06%; Activity [8, 28]: 86.11%; Activity [14, 28]: 90.28%
O=C(CSc1nc2ccccc2c2nc(=O)c(-c3ccccc3)nn12)Nc1ccc(C23CC4CC(CC(C4)C2)C3)cc1	80.88	111.25	66.25	inactive	inactive	inactive	inactive	inactive	118.75	54.41	102.94	
Cc1nn2c(SCC(=O)NC34CC5CC(CC(C5)C3)C4)nc3ccccc3c2nc1=O	0	1.88	0	inactive	inactive	inactive	inactive	inactive	25	0	36	

Reference: ChEMBL document CHEMBL1914438, “Synthesis and biological activity of novel N-cycloalkyl-(cycloalkylaryl)-2-[(3-R-2-oxo-2H-[1,2,4]triazino[2,3-c]quinazoline-6-yl)thio]acetamides” (2011)
